SKN-1 block: suppressors of acrylamide-induced Pgst-4::GFP reporter in worms, primary screen, SKN-1 inhibitor project, whole organism, uHTS, GFP/RFP fluorescence ratio, strain VP596; C. elegans VP596 Pgst-4::GFP/RFP ratio, 24 h; inhibition, % at 21.8 µM; 0.49% of 360,000 active; AID 624304, 2012;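 active = interference check ratio from 0.5 to 1.5 plus GFP to RFP signal ratio inhibition reaching or exceeding a fixed threshold, cut at about 30% in these data, passing the limit was not always enough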
MT1-MMP act inh: blockers of MT1-MMP proenzyme processing, primary screen, HT1080 RFP-PRO-GFP cells, GFP/RFP fluorescence. 0.061% of 360,000 active. GFP/RFP ratio change, % at 20 µM. GFP/RFP ratio fluorescence, overnight; percent of plate control window, DMSO zero. Matrix metalloproteinase-14 (Homo sapiens), P50281;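 active = GFP/RFP ratio change of at least 30% with cell ATP level not reduced by more than half and red fluorescence within 50% of control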
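Assay system: HT1080 RFP-PRO-GFP cells. Benchmarks: DMSO vehicle wells and RFP-L50D-GFP reporter cell wells. Times: overnight cell settling, then overnight compound exposure, 37 °C, 5% CO2. Compound: 20 µM single dose, 1% DMSO. Read-out basis: GFP/RFP fluorescence ratio.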
Tn6 DDE FP: inhibitors of Tn6 peptide binding to fibrin DD(E), primary screen, biochemical, fluorescence polarization, human fibrin, Tn6 probe | Fibrinogen beta chain (Homo sapiens), P02675 | Fibrin DD(E) TRITC-Tn6 fluorescence polarization displacement | inhibition, % at 8.3 µM | 0.21% of 370,000 active;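 active = inhibition above a per-campaign cutoff: mean of compounds within control limits plus 3 SD, cut at about 15% in these data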;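 also: 0% = median of all compound wells on the plate and 100% = blocking peptide control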
Neddylation inh: inhibitors of cullin neddylation, primary screen, biochemical, TR-FRET, uHTS, NAE and Ubc12. AID 651699, 2012. NEDD8-conjugating enzyme Ubc12 (Homo sapiens) + NEDD8-activating enzyme E1 regulatory …. calls only at 25 µM. 0.58% of 360,000 active; in the data active = inhibition above about 36%
Tn7 DDE FP: inhibitors of Tn7 peptide binding to fibrin DD(E), primary screen, biochemical, fluorescence polarization, human fibrin, Tn7 probe. Fibrinogen beta chain (Homo sapiens), P02675. inhibition, % at 8.3 µM. 0.13% of 370,000 active. FP displacement of FITC-Tn7 peptide from fibrin DD(E); 0% = median of compound wells per plate;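 active = inhibition above the mean of compounds falling within the control limits plus 3 SD of them, cut at about 14% in these data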;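 also: 0% = plate median of compound wells and 100% = 10 µM Aha-Tn7 peptide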
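Test system – human fibrin DD(E) · Times – 10 min preincubation, 3 h with tracer, room temperature · Detection – fluorescence polarization of the labelled Tn7 tracer · Measure – percent inhibition normalized to high-control wells · Benchmarks – high control wells with 10 µM unlabelled Aha-Tn7 peptide (full inhibition) · Repeats – singlicate testing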
proKLK7 act: proKLK7 zymogen activators, primary screen, biochemical, fluorescence intensity | Kallikrein-7 (Homo sapiens), P49862 | purified proKLK7, EDANS-DABCYL substrate fluorescence; 100% is mature enzyme control, 0% vehicle | activation, % at 7 µM | 0.9% of 370,000 active | AID 652039, 2013;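 active = activation above the mean of all tested compounds plus 3 SD, computed per campaign excluding outliers beyond control limits, cut at about 13% in these data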
Target sequence (P49862 whole entry, looked up): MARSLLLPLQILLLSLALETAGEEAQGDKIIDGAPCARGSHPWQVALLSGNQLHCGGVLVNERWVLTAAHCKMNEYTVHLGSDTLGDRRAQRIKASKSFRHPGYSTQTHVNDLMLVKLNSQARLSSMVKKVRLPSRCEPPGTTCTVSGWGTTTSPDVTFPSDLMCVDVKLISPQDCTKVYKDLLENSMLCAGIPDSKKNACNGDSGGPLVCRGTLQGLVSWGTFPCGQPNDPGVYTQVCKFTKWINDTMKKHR
KLK7 act conf: proKLK7 zymogen activators, confirmation, biochemical, fluorescence intensity, triplicate. shares compounds with proKLK7 act. activation, % at 7 µM. 68% of 3,200 active. purified proKLK7, EDANS-DABCYL substrate fluorescence; scaled: vehicle 0, mature enzyme 100;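 active = activation, as change over the incubation, above the mean of all tested compounds plus 3 SD, cut at about 13% in these data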
EDANS interfere: EDANS-DABCYL substrate optical interference, artefact control for kallikrein-7 zymogen activator project, biochemical, fluorescence intensity, high throughput; shares compounds with proKLK7 act; no enzyme, 4 h; solvent 0%, active enzyme control 100%; activation, % at 7 µM; 80% of 3,200 active; AID 686952, 2013;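 active = activation above the all-compound mean plus 3 SD, ignoring values outside control-based bounds, cut at about 4.8% in these data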;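 also: value is the 4 h activation minus the activation read at time zero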
K7 EDANS ctr: EDANS fluorescence interference in dose response, no enzyme; 20% of 250 active; EC50, µM; EDANS-DABCYL peptide fluorescence interference; shares compounds with proKLK7 act;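 active = compounds that raise the fluorescence signal in this interference counterscreen, with EC50 at or below 10 µM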;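 also: intact quenched peptide substrate alone read at 355 nm excitation and 520 nm emission; signal is fluorescence gain from T0 to T4 after four hours at room temperature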
Active calls of the source: *. Most compounds without a hit are left out; they make up all but 2.2% or so of the library.

For N=C(N)SCc1ccc(Cl)cc1Cl the results were SKN-1 block 0, MT1-MMP act inh 1, Tn6 DDE FP 1, Neddylation inh inactive, Tn7 DDE FP -2 and proKLK7 act -1.
`COc1ccc(OC)c(C(c2c(O)nc(SC)[nH]c2=O)c2c(O)nc(SC)[nH]c2=O)c1` gave SKN-1 block -14, MT1-MMP act inh 0, Tn6 DDE FP -4, Neddylation inh inactive, Tn7 DDE FP 1, proKLK7 act 13*, KLK7 act conf 15* and EDANS interfere 15*.
For CCC(CC)CC1CN2CCc3cc(OC)c(OC)cc3C2CC1(O)CC (stereo not drawn) the results were SKN-1 block 10, MT1-MMP act inh -11, Tn6 DDE FP -1, Tn7 DDE FP -1, proKLK7 act 30*, KLK7 act conf 20*, EDANS interfere 17* and K7 EDANS ctr >70.
CC(=O)N(C)c1nnc(-c2cnccn2)s1 was read as SKN-1 block 4, MT1-MMP act inh 1, Tn6 DDE FP -5, Neddylation inh inactive, Tn7 DDE FP -1 and proKLK7 act 2.
CCOC(=O)C1=CC[C@@H](c2ccccc2)N(S(=O)(=O)c2ccc(C)cc2)[C@H]1C was read as SKN-1 block 4, MT1-MMP act inh -3, Tn6 DDE FP 0, Neddylation inh inactive, Tn7 DDE FP 3 and proKLK7 act 1.
Screening O=c1c2ccccc2c(/C=N/NS(=O)(=O)c2ccccc2)c(O)n1-c1ccccn1 returned SKN-1 block 10, MT1-MMP act inh -112, Tn6 DDE FP -8, Neddylation inh inactive, Tn7 DDE FP -2, proKLK7 act 46*, KLK7 act conf 92* and EDANS interfere 94*.
Screening CCOC(=O)C[n+]1ccc2c([nH]c3ccccc32)c1C returned SKN-1 block 20, MT1-MMP act inh -4, Tn6 DDE FP -8, Tn7 DDE FP -6, proKLK7 act 36*, KLK7 act conf 47* and EDANS interfere 72*.
Screening Cc1c(C)c2cc(Cl)c(O)c(CN3CCN(C)CC3)c2oc1=O returned SKN-1 block 17, MT1-MMP act inh 8, Tn6 DDE FP -1, Neddylation inh inactive, Tn7 DDE FP -4, proKLK7 act 76*, KLK7 act conf 64* and EDANS interfere 69*.
Screening COc1ccc2cc(S(=O)(=O)N3CCCC3)ccc2c1 returned SKN-1 block -6, MT1-MMP act inh 2, Tn6 DDE FP 5, Neddylation inh inactive, Tn7 DDE FP -2 and proKLK7 act 0.
O=C(N/N=C/c1ccccc1)c1cc(=O)[nH]c2ccccc12 was read as SKN-1 block -6, MT1-MMP act inh 2, Tn6 DDE FP 6, Neddylation inh inactive, Tn7 DDE FP 2 and proKLK7 act 0.
`O=C(c1cc(COc2ccc(F)cc2Cl)on1)N1CCN(c2cnccn2)CC1` gave SKN-1 block -15, MT1-MMP act inh 0, Tn6 DDE FP -2, Tn7 DDE FP -2 and proKLK7 act 0.
Screening CNc1ccc(-c2cccc(CO)c2)cn1 returned SKN-1 block -8, MT1-MMP act inh 1, Tn6 DDE FP 0, Tn7 DDE FP 3, proKLK7 act 20*, KLK7 act conf 24*, EDANS interfere 16* and K7 EDANS ctr >70.
Screening CC1(C)c2ccccc2N(CC(N)=O)C12C=Cc1ccccc1O2 (stereo not drawn) returned SKN-1 block 41, MT1-MMP act inh 7, Tn6 DDE FP 6, Neddylation inh inactive, Tn7 DDE FP -4 and proKLK7 act -1.
Screening COc1ccc(C2C(C(=O)N3CCOCC3)=C(C)NC3=C2C(=O)CC(C)(C)C3)c(OC)c1 (stereo not drawn) returned SKN-1 block -43, MT1-MMP act inh 2, Tn6 DDE FP -1, Tn7 DDE FP -2, proKLK7 act 18*, KLK7 act conf 31*, EDANS interfere 20* and K7 EDANS ctr >23.
COc1ccc(CN2CCN(c3ccccc3OC)CC2)c(OC)c1 was read as SKN-1 block -16, MT1-MMP act inh -5, Tn6 DDE FP 1, Neddylation inh inactive, Tn7 DDE FP -3 and proKLK7 act 0.
`COCC(=O)N(C)c1nnc(-c2cnc(C)cn2)s1` gave SKN-1 block -25, MT1-MMP act inh -6, Tn6 DDE FP 3, Neddylation inh inactive, Tn7 DDE FP 2, proKLK7 act 17*, KLK7 act conf 70* and EDANS interfere 81*.
Screening CC(C1=C(CCN(C)C)Cc2ccccc21)c1ccccn1 (stereo not drawn) returned SKN-1 block -2, MT1-MMP act inh -2, Tn6 DDE FP -3, Neddylation inh inactive, Tn7 DDE FP 1 and proKLK7 act 11.
Screening OCCCc1nc2n(n1)C(c1ccccc1Cl)C=C(c1cccs1)N2 (stereo not drawn) returned SKN-1 block 1 and MT1-MMP act inh -72.
For COC(=O)c1c(N)n(CCCN2CCOCC2)c2nc3ccccc3nc12 the results were SKN-1 block -3, MT1-MMP act inh 5, Tn6 DDE FP -3, Tn7 DDE FP 7, proKLK7 act 43*, KLK7 act conf 75* and EDANS interfere 80*.
COCCN(CCOC)c1cc(C)c(C#N)c2nc3ccccc3n12 was read as SKN-1 block -9, MT1-MMP act inh 0, Tn6 DDE FP -2, Tn7 DDE FP 0, proKLK7 act 39*, KLK7 act conf 61*, EDANS interfere 50* and K7 EDANS ctr inactive.
O=C(Nc1ccc(-c2nc3ncccc3o2)cc1)c1ccco1 was read as SKN-1 block 3, MT1-MMP act inh 1, Tn6 DDE FP 1, Tn7 DDE FP 3 and proKLK7 act 4.
`COc1ccc(CC(=O)NNC(=O)CSc2ccc(C)cc2)cc1` gave SKN-1 block -4, MT1-MMP act inh 4, Tn6 DDE FP 1, Neddylation inh inactive, Tn7 DDE FP 6 and proKLK7 act 0.
